Compound activity as filed in PubChem BioAssay.
TRPC4 act: activators of mouse TRPC4 channel, primary screen, Fluo4 calcium, HEK293 TRPC4beta/mu-opioid cells | B-score at 10 µM | 0.49% of 310,000 active | Short transient receptor potential channel 4 (Mus musculus), Q9QUQ5 | Fluo4 calcium fluorescence; hits give high values;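 active = B-score above 5 SD of library B-scores, and initial fluorescence ratio not above library mean plus 5 SD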;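 note: positive B-score marks a calcium rise read as TRPC4 activation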
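Material: HEK293 stable line with TRPC4beta plus mu-opioid receptor; technique: Fluo4 calcium-sensitive dye fluorescence, kinetic, 1 Hz baseline; timing: Fluo4 dye loading 45 min at room temperature, 110 s recording; controls: assay buffer as low control, maximal DAMGO as high control; read-out: integrated baseline-normalised fluorescence ratio, converted to per-well B score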
TRPC6 inh: mouse TRPC6 channel inhibitors, primary screen, cell-based, HEK293, membrane potential dye. B-score at 10 µM. 1.1% of 310,000 active. ACh-evoked depolarization; hits give low values. AID 2553, 2010. Short transient receptor potential channel 6 (Mus musculus), Q61143;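 active = B-score under library mean minus 3 SD, initial fluorescence not abnormally high, positive integrated signal ratio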;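 note: B-score derived from integrated fluorescence ratio over the kinetic read; more negative B-score means stronger inhibition of depolarization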
TRPC4 PAM: positive allosteric modulators of TRPC4, primary screen, cell-based, mouse TRPC4beta, HEK293 mu-opioid, Fluo-4 calcium; AID 2227, 2009; DAMGO EC20, Fluo-4 Ca2+ flux; hits give high values; Short transient receptor potential channel 4 (Mus musculus), Q9QUQ5; B-score at 10 µM; 0.42% of 310,000 active;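 active = B-score of calcium response area above 5 SD of library B-scores, with initial fluorescence ratio within 5 SD of library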
TRPC6 activator: mouse TRPC6 channel activators, primary screen, cell-based, HEK293, membrane potential dye | B-score at 10 µM | HEK293-TRPC6 membrane potential dye fluorescence; hits give high values | 0.13% of 310,000 active;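 active = B-score of the integrated fluorescence ratio above library mean plus 3 SD, and starting fluorescence ratio within library mean plus 5 SD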;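 note: higher score means more depolarization so channel activation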
TRPC4 block: inhibitors of mouse TRPC4 channel, primary screen, Fluo4 calcium, HEK293 TRPC4beta/mu-opioid cells; B-score at 10 µM; DAMGO-evoked Fluo4 calcium flux; hits give low values; AID 2247, 2010; Short transient receptor potential channel 4 (Mus musculus), Q9QUQ5; 0.39% of 300,000 active;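 active = B-score over 3 SD under the library average, no early fluorescence shift, positive overall ratio signal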
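Assay system: Stable TRPC4beta/mu-opioid receptor HEK293 cells | Reagent: DAMGO in two steps, submaximal then maximal | Compound dosing: Single concentration per test compound | Signal: Fluo4 Ca2+ flux fluorescence | Evaluation: Per-well B score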
HEK293 TRPC6 ctr: parental HEK293 membrane potential modulation, confirmation, counter-screen for TRPC6 modulator project, cell-based; shares compounds with TRPC6 inh; membrane potential dye fluorescence; membrane potential signal change, % at 10 µM; 51% of 2,400 active;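 active = membrane potential signal moves up or down beyond 5 SD from buffer-only wells, on both duplicate plates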
HEK293 MPD ctr 2: second check of TRPC6 modulator effects in parental HEK293 cells | 14% of 2,400 active | inhibition, % at 10 µM | membrane potential dye fluorescence; after compound, maximal acetylcholine stimulation | shares compounds with TRPC6 inh;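 active = membrane potential signal drops by more than 5 SD from the mean control signal, in both duplicate plates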
TRPC4 ctr mod: TRPC4 modulation by TRPC6 hit compounds, confirmation, selectivity assay for TRPC6 modulator project, cell-based, HEK293 TRPC4/mu-opioid, membrane potential dye, mouse; shares compounds with TRPC6 inh; membrane potential fluorescence; percent change from control (negative = decrease, positive = increase), % at 10 µM; AID 488927, 2010; 69% of 2,400 active;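 active = membrane potential signal moved up or down beyond 5 SD of buffer control wells, in both duplicate plates, actives on both sides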
TRPC4 ctr inh 2: second check of whether TRPC6 modulators also affect mouse TRPC4; shares compounds with TRPC6 inh; HEK293 TRPC4/mu-opioid, membrane potential dye fluorescence; stimulated with maximal-effect DAMGO; inhibition, % at 10 µM; 55% of 2,400 active;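 active = drop in membrane potential signal beyond 5 SD of the control wells in both duplicate plates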;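 note: TRPC4 counter screen for TRPC6 hits run under conditions tuned for TRPC6 not TRPC4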
TRPC6 block conf: mouse TRPC6 channel inhibitors, confirmation, HEK293 cells, membrane potential dye, duplicate; shares compounds with TRPC6 inh; ACh-evoked depolarization; inhibition, % at 10 µM; 43% of 3,300 active; AID 488960, 2010;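 active = fluorescence ratio falls more than 5 SD below the full-stimulation control mean, in both duplicate runs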;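 note: integrated fluorescence ratio of peak minus minimum over baseline after agonist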
TRPC6 act confirm: mouse TRPC6 channel activators, confirmation, HEK293 cells, membrane potential dye, duplicate | shares compounds with TRPC6 inh | HEK293-TRPC6 membrane potential dye fluorescence, FDSS | activation, % at 10 µM | 11% of 2,800 active | AID 488961, 2010;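 active = ratio signal rise beyond 5 SD above unstimulated control wells' mean, seen in both duplicate runs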
Hits are given with their value; n = inactive; x = no result shown. Sampled rows, rich in hits. Any-hit rate of the full collection: about 2.3%.

SMILES	TRPC4 act	TRPC6 inh	TRPC4 PAM	TRPC6 activator	TRPC4 block	HEK293 TRPC6 ctr	HEK293 MPD ctr 2	TRPC4 ctr mod	TRPC4 ctr inh 2	TRPC6 block conf	TRPC6 act confirm
COc1cc(C[C@@H](C)N)c(OC)cc1I	n	-5.15	n	n	n	n	n	n	41.5%	41.5%	n
CCCCn1c(C)c(C(=O)OCC)c2c(CN3CCOCC3)c(O)ccc21	n	-5.26	n	n	n	-88.5%	n	-12.5%	66.5%	62.5%	n
NCCNc1ccc([N+](=O)[O-])c2cccnc12	70	-5.25	10	n	n	-231.5%	n	-31.0%	50.5%	43.0%	n
CCCCn1c(C)c(C(=O)OCC)c2c(CN3CCCC3)c(O)ccc21	n	-5.44	n	n	n	n	n	n	58.5%	47.5%	n
COC(=O)C1=C(c2cccc(OC)c2OC)C[C@@H]2CC[C@H]1N2C(=O)NCC1CC1	n	n	n	n	n	x	x	x	x	x	x
CCOc1ccccc1CN1C2CCC1CC(c1ccc(C)cc1)C2 (centres undefined)	n	n	n	15.5	n	265.0%	n	69.0%	58.5%	n	108.5%
CCNc1cc(N2CCNCC2)ccc1[N+](=O)[O-]	n	-5.69	35	n	n	-214.5%	n	-34.5%	37.5%	n	n
CN1CC(C(=O)c2ccc(Cl)cc2)C(c2ccc(N(C)C)cc2)C1 (centres undefined)	n	-6.46	n	n	n	n	n	n	50.0%	50.5%	n
Cn1c(O)c(C(=N)COc2cccc(Cl)c2)c(=O)n(C)c1=O	n	n	n	n	n	x	x	x	x	x	x
Cn1cc(NC(=O)CCl)cn1	n	n	n	n	n	x	x	x	x	x	x
C[N+](C)(C)CC#CCN1CCCC1=O	86	-5.94	n	n	n	103.0%	60.5%	45.0%	n	78.5%	x
COc1cc2c(cc1OC)-c1c(OC)c(OC)cc3c1[C@H](C2)[N+](C)(C)CC3	n	-8.59	n	n	n	-404.5%	63.0%	-69.0%	63.5%	59.5%	n
CCOC(=O)c1c(C)n(Cc2ccc(F)cc2)c2ccc(O)cc12	n	n	n	n	n	x	x	x	x	x	x
O=[N+]([O-])c1ccc(N2CCCC2)cc1N/N=C1\CN2CCC1CC2	n	-5.2	n	n	n	-247.5%	74.0%	-41.0%	85.5%	88.5%	n
CCOC(=O)N1CCN(C(C)C(=O)c2c[nH]c3ccccc23)CC1 (centres undefined)	n	n	n	n	n	x	x	x	x	x	x
CC(O)CNc1ccc([N+](=O)[O-])c2cccnc12 (centres undefined)	n	n	n	n	n	x	x	x	x	x	x
Cc1ccsc1C(=O)C1CCCN(Cc2cn(C)nc2C)C1 (centres undefined)	n	n	n	n	n	x	x	x	x	x	x
